Source: ChEMBL document CHEMBL1140316, “Synthesis and immunosuppressive activity of new artemisinin derivatives. 1. [12(beta or alpha)-Dihydroartemisininoxy]phen(ox)yl aliphatic acids and esters” (J Med Chem, 2005)

Assays:
[1] = species: Mus musculus; assay: Ratio of concentration that reduced cell viability to inhibitory concentration for LPS-induced B cell proliferation; type: functional
[2] = tested on: T-cell; assay: In vitro concentration of compound required to inhibit ConA-induced T cell proliferation to 50% in BALB/c mice; type: functional, cell-based; details: Mus musculus
In short: (§1)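 Fresh spleen cells from male BALB/c mice (7–9 weeks); 5 × 10^5 cells per well in RPMI 1640 with 10% FBS, penicillin/streptomycin, 37 °C, 5% CO2, 48 h, with test compounds at varied concentrations. Stimulated with 5 µg/mL ConA (T cells) or 10 µg/mL LPS (B cells). Proliferation read as [3H]thymidine uptake over an 8 h pulse (20 kBq/well), scintillation counting. IC50 is the concentration that inhibits proliferation to 50% of control.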

[3] = In vitro concentration of compound required to inhibit LPS-induced B cell proliferation to 50% in BALB/c mice; type: functional, cell-based; details: Mus musculus; in short: as §1
[4] = species: Mus musculus; assay: In vitro concentration of compound required to reduced spleen cell viability to 50% in BALB/c mice; type: functional
In short: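 Male BALB/c mouse spleen cells (7–9 weeks), erythrocytes lysed with ammonium chloride, 5 × 10^5 cells per well in RPMI 1640/10% FBS with antibiotics. Exposed to a range of compound concentrations for 48 h at 37 °C, 5% CO2. MTT (5 mg/mL stock) added for the final 5 h, then SDS/DMF lysis buffer (pH 7.2) for 6–7 h. Absorbance read at 570 nm; CC50 is the concentration reducing viability to 50%.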

[5] = species: Mus musculus; assay: Ratio of concentration that reduced cell viability to inhibitory concentration for ConA-induced T cell proliferation; type: functional

Structure (SMILES) | Selectivity index [1] | IC50 [2] [µM] | IC50 [3] [µM] | CC50 [4] [µM] | Selectivity index [5]
C[C@H]1[C@@H](Oc2ccc(CC(=O)O)cc2)O[C@@H]2O[C@]3(C)CCC4[C@H](C)CC[C@@H]1[C@]42OO3 (some centres not stated) | >10 | 11.8 | 10.2 | > 100 | >9
C[C@H]1[C@@H](Oc2cccc(OC(=O)CCC(=O)O)c2)O[C@@H]2O[C@]3(C)CCC4[C@H](C)CC[C@@H]1[C@]42OO3 (some centres not stated) | 199 | 0.327 | 0.265 | 52.7 | 161
CCOC(=O)CNC(=O)c1ccc(O[C@H]2O[C@@H]3O[C@]4(C)CC[C@H]5[C@H](C)CC[C@@H]([C@H]2C)[C@@]35OO4)cc1 | 2421 | 2.53 | 0.0537 | 130 | 51
CC(Oc1cccc(OC2O[C@@H]3O[C@]4(C)CC[C@H]5[C@H](C)CC[C@@H]([C@H]2C)[C@@]35OO4)c1)C(=O)O (some centres not stated) | 47 | 8.6 | 0.74 | 35.1 | 4
CCOC(=O)C(C)Oc1ccc(OC2O[C@@H]3OC4(C)CCC5[C@H](C)CC[C@@H]([C@H]2C)[C@]53OO4)cc1 (single isomer, unassigned) | >118 | 0.26 | 0.85 | > 100 | >385
CC(C(=O)O)c1ccc(O[C@H]2O[C@@H]3OC4(C)CCC5[C@H](C)CC[C@@H]([C@H]2C)[C@]53OO4)cc1 (single isomer, unassigned) | 7 | 3.6 | 8.6 | 59.6 | 17
CC(Oc1cccc(O[C@@H]2OC3OC4(C)CCC5[C@H](C)CC[C@@H]([C@H]2C)[C@@]35OO4)c1)C(=O)O (single isomer, unassigned) | 5 | 7.64 | 1.05 | 5.54 | 1
C[C@H]1[C@@H](Oc2ccc(OCC(=O)O)cc2)OC2OC3(C)CCC4[C@H](C)CC[C@@H]1[C@@]24OO3 (single isomer, unassigned) | 59 | 5.34 | 5.98 | 354 | 66
COC(=O)Cc1ccc(O[C@H]2O[C@@H]3OC4(C)CCC5[C@H](C)CC[C@@H]([C@H]2C)[C@]53OO4)cc1 (single isomer, unassigned) | 45 | 0.713 | 0.179 | 8 | 11
COc1ccccc1OC(=O)C(C)Oc1cccc(O[C@H]2O[C@@H]3OC4(C)CC[C@H]5[C@H](C)CC[C@@H]([C@H]2C)[C@@]35OO4)c1 (single isomer, unassigned) | 5 | 4.12 | 0.57 | 2.99 | 1
CCOC(=O)C(C)Oc1cccc(OC2OC3OC4(C)CC[C@H]5[C@H](C)CC[C@@H]([C@H]2C)[C@@]35OO4)c1 (single isomer, unassigned) | 4 | 1.73 | 0.35 | 1.36 | 1
CC(Oc1ccc(OC2O[C@@H]3OC4(C)CC[C@H]5[C@H](C)CC[C@@H]([C@H]2C)[C@@]35OO4)cc1)C(=O)O (single isomer, unassigned) | >116 | 7.27 | 0.86 | > 100 | >14
C[C@H]1[C@@H](Oc2ccc(OCC(=O)OCCN(C)C)cc2)O[C@@H]2OC3(C)CC[C@H]4[C@H](C)CC[C@@H]1[C@@]24OO3 (single isomer, unassigned) | 42 | 1.96 | 0.0496 | 2.08 | 1
COC(=O)CCc1ccc(O[C@H]2O[C@@H]3OC4(C)CC[C@H]5[C@H](C)CC[C@@H]([C@H]2C)[C@@]35OO4)cc1 (single isomer, unassigned) | 2343 | 0.138 | 0.0178 | 41.7 | 302
COc1ccccc1OC(=O)C(C)Oc1ccc(O[C@H]2O[C@@H]3OC4(C)CC[C@H]5[C@H](C)CC[C@@H]([C@H]2C)[C@@]35OO4)cc1 (single isomer, unassigned) | 145 | 2.33 | 0.27 | 39.1 | 17
COC(=O)C(C)c1ccc(O[C@H]2O[C@@H]3OC4(C)CC[C@H]5[C@H](C)CC[C@@H]([C@H]2C)[C@@]35OO4)cc1 (single isomer, unassigned) | 8 | 0.0137 | 0.78 | 6.53 | 477
COC(=O)COc1ccc(O[C@H]2OC3OC4(C)CC[C@H]5[C@H](C)CC[C@@H]([C@H]2C)[C@@]35OO4)cc1 (single isomer, unassigned) | 28473 | 0.244 | 0.00727 | 207 | 848
C[C@H]1[C@@H](Oc2ccc(CCC(=O)O)cc2)O[C@@H]2OC3(C)CC[C@H]4[C@H](C)CC[C@@H]1[C@@]24OO3 (single isomer, unassigned) | 97 | 4 | 0.107 | 10.4 | 3
CCOC(=O)C(C)Oc1cccc(O[C@H]2O[C@@H]3OC4(C)CC[C@H]5[C@H](C)CC[C@@H]([C@H]2C)[C@@]35OO4)c1 (single isomer, unassigned) | 5 | 3.59 | 0.56 | 2.99 | 1
CO[C@H]1O[C@@H]2O[C@@]3(C)CC[C@H]4[C@H](C)CC[C@@H]([C@H]1C)[C@@]24OO3 [ARTEMETHER] | 48 | 3.82 | 1.78 | 86 | 23
C[C@@H]1CC[C@H]2[C@@H](C)C(=O)O[C@@H]3O[C@@]4(C)CC[C@@H]1[C@]32OO4 [ARTEMISININ] | 3 | 4.43 | 8.96 | 28.3 | 6
C[C@H]1[C@H](OC(=O)CCC(=O)O)O[C@@H]2O[C@@]3(C)CC[C@H]4[C@H](C)CC[C@@H]1[C@@]24OO3 [ARTESUNATE] | 33 | 4.58 | 0.989 | 32.9 | 7
C/C=C/C[C@@H](C)[C@@H](O)[C@H]1C(=O)N[C@@H](CC)C(=O)N(C)CC(=O)N(C)[C@@H](CC(C)C)C(=O)N[C@@H](C(C)C)C(=O)N(C)[C@@H](CC(C)C)C(=O)N[C@@H](C)C(=O)N[C@H](C)C(=O)N(C)[C@@H](CC(C)C)C(=O)N(C)[C@@H](CC(C)C)C(=O)N(C)[C@@H](C(C)C)C(=O)N1C [CYCLOSPORINE] | 7 | – | – | – | 963
